Consider 5 compounds from article PMC2910123 (Journal of inorganic biochemistry, 2010).

The subject of data set [1] is poly (dG-dC).poly (dG-dC). The conditions noted are these: cited from earlier work.
The test system of data set [2] is poly (dA-dT).poly (dA-dT). The conditions noted are these: cited from earlier work.
Data set [3] deals with CT DNA. The data set can be described thus: Spectrophotometric. Type of data set: binding, calf. The conditions noted are these: 25°C, 5mM Tris/HCl, 50 mM NaClO4 buffer, pH=7.39; average of values calculated at 330 and 343 nm.
Data set [4] deals with CT DNA. The data set can be described thus: Fluorimetric. Format: binding, calf. The conditions noted are these: 25°C, 5mM Tris/HCl, 50 mM NaClO4 buffer, pH=7.39; values calculated at 380 nm.
The test system of data set [5] is CT DNA. The experiment in a line: Thermal denaturation of CT DNA. Type of data set: binding, calf. The conditions noted are these: 0.5 equivalents of drug, 1h at 25°C, 5 mM Tris/HCl buffer; for ΔTm /1h incubation/25mM NaClO4: pH=7.39, 25mM NaClO4; for ΔTm /1h incubation/50m M NaClO4: pH=7.39, 50 mM NaClO4.
Data set [6] has as its system SUP-T1 lymphoma cells. The data set can be described thus: Cytotoxicity assay by flow cytometry. Type of data set: cell-based, human. For orientation: Flow cytometry measures light scatter and fluorescence of single cells or particles in a stream.
The subject of data set [7] is Jurkat human T lymphocyte leukemia cells. The data set can be described thus: Cytotoxicity assay by flow cytometry. Format: cell-based.
Data set [8] concerns pBR322 plasmid DNA. The experiment in a line: Electrophoresis Mobility Shift Assay. The conditions noted are these: pBR322, 20 h at 37°C, molar ratios 0.25 to 1.0 (cisplatin 0.5 eq.). Type of data set: binding.
Data set [9] relates to CT DNA. The experiment in a line: Circular dichroism spectroscopy of CT DNA. Format: binding, calf. The conditions noted are these: incubated at 37°C with increasing drug/DNA ratios.
In data set [10] the test system is several cancer cell lines. The conditions noted are these: cited from earlier work.
Data set [11] concerns Jurkat cells. The experiment in a line: Apoptosis assay by two-color flow cytometry. Type of data set: cell-based, human. The conditions noted are these: 100 µM, 16 h. The gist of the method:
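Jurkat cells were plated at 100,000 cells/well in RPMI 1640 with antibiotics and 10% heat-inactivated newborn calf serum, then exposed to 100 µM test compound (in 0.9% NaCl or DMSO) for 16 h. Cells were pelleted cold, washed in cold medium then PBS, and stained with Annexin V-FITC plus PI in HEPES binding buffer (pH 7.4, 140 mM NaCl, 2.55 mM CaCl2). Compensation used unstained, single- and double-stained cells.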

In data set [12] the test system is dedifferentiated liposarcoma cell line LS141. The conditions noted are these: cited from earlier work.
The test system of data set [13] is HCT-116 colon cancer cell lines. The conditions noted are these: cited from earlier work.

On to `CCN(CC)CCCC(C)Nc1ccnc2cc(Cl)ccc12.O=P(O)(O)O.O=P(O)(O)O` (single isomer, unassigned; (-)) [(−)-CQDP], for which the “binding affinity ratio of (−) to (+) enantiomer” value is on record as 1.29 in data set [1] and 1.28 in data set [2].

With `CCN(CC)CCCC(C)Nc1ccnc2cc(Cl)ccc12` (stereo not shown) [CQDP, chloroquine diphosphate], in data set [3], the “Kb1, Absorption Titration” value was 1.07 ± 0.05 x 10^7 M^−1 and the “Kb2, Absorption Titration” value is 1.23 ± 0.68 x 10^5 M^−1. In data set [4], the “Kb1, Emission Titration” value was 2.63e+07 M⁻¹ and the “Kb2, Emission Titration” value was 438000 M⁻¹. Also, in data set [5], the “ΔTm /1h incubation/25mM NaClO4” value is “+4.9 °C” and the “ΔTm /1h incubation/50m M NaClO4” value is “+3.0 °C”. Moreover, it took 130 µM to reach half-maximal cytotoxicity in data set [6] (Homo sapiens, SUP-T1, 20 h) (CC50). In addition, the CC50 (usually the concentration at which the toxic effect on the cells reaches its halfway point) in data set [7] (Homo sapiens, 20 h) is 95 µM. In data set [8], the “effect on electrophoretic mobility of CCC and OC forms” value was “does not cause any significant effect”. Also, the “changes in CD spectrum of CT DNA” value in [9] is “two new sizable CD bands at 330 and 340 nm”.

On to `N.N.[Cl][Pt][Cl]` [cisplatin], for which the “effect on electrophoretic mobility of CCC and OC forms” value in [8] is “decrease in mobility of the CCC form and an increase in mobility of the OC form”.

Regarding Ru(KTZ)2Cl2, the IC50 (commonly the concentration that gives 50% inhibition) in data set [10] was approximately 25 µM.

Regarding “[Ru(η^6-p-cymene)(η^6-CQDP)][BF4]2 [Complex 5]”, in [3], the “Kb1, Absorption Titration” value is given as 2.10 ± 0.68 x 10^7 M^−1 and the “Kb2, Absorption Titration” value is recorded as 3.15 ± 0.12 x 10^5 M^−1. In addition, in data set [4], the “Kb1, Emission Titration” value was 1.2e+06 M⁻¹ and the “Kb2, Emission Titration” value was 354000 M⁻¹. In addition, in data set [5], the “ΔTm /1h incubation/25mM NaClO4” value is “+5.1 °C” and the “ΔTm /1h incubation/50m M NaClO4” value is “+2.8 °C”. In [6] (SUP-T1, 20 h of incubation, PI and flow cytometry, average of triplicates), this compound gave a CC50 of 70 µM. For the same compound, in data set [7] (20 h of incubation, PI and flow cytometry, average of triplicates), the CC50 is 77 µM. In data set [11], the “mechanism of cell death (apoptosis/necrosis)” value is “mainly induce apoptosis”. For the same compound, the “antitumor activity (in words)” value in [12] is listed as “active”. Moreover, in data set [13], the “antitumor activity (in words)” value is “active”.
